According to ChEMBL document CHEMBL5120742, “Multi-target weapons: diaryl-pyrazoline thiazolidinediones simultaneously targeting VEGFR-2 and HDAC cancer hallmarks” (RSC Med Chem, 2021):

Experiments:
[1] = target: T1, Histone deacetylase 8 (Homo sapiens) (UniProt Q9BY41); test: Inhibition of recombinant human N-terminal His6-SUMO-tagged C-terminal SII-tagged HDAC8 expressed in Escherichia coli (BL21) DE3 pLysS cells assessed as residual activity at 50 uM using BocLys(trifluoroacetyl)-AMC as substrate incubated for 30 mins by fluorescence assay relative to control
T1 sequence (whole entry): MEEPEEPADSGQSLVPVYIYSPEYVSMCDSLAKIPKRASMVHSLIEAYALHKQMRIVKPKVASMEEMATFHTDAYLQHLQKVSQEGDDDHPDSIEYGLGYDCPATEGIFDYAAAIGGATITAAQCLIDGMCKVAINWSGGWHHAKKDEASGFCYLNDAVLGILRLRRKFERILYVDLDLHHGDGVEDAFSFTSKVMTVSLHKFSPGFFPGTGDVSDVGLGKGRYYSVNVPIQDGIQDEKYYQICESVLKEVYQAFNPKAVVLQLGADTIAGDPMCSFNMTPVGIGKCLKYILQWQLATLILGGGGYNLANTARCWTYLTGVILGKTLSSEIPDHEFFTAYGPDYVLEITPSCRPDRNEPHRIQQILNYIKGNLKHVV
In short: (§1)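 Catalytic-domain HDAC4 (His6-SUMO/SII-tagged) and full-length codon-optimized human HDAC8 were expressed in E. coli BL21 DE3 pLysS from pET14b. Both were assayed in a two-step fluorogenic format with Boc-Lys(trifluoroacetyl)-AMC, followed by trypsin development. Compounds were screened first at 50 µM for residual activity.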

[2] = Cytotoxicity against HUVEC cells assessed as reduction in cell viability after 96 hrs by MTT assay; details: human
[3] = target: T2, Histone deacetylase 4 (Homo sapiens, UniProt P56524); test: Inhibition of recombinant human N-terminal His6-SUMO-tagged C-terminal SII-tagged HDAC4 expressed in Escherichia coli (BL21) DE3 pLysS cells assessed as residual activity at 50 uM using BocLys(trifluoroacetyl)-AMC as substrate incubated for 30 mins by fluorescence assay relative to control; in short: as §1
[4] = target: T2, Histone deacetylase 4; test: Inhibition of recombinant human N-terminal His6-SUMO-tagged C-terminal SII-tagged HDAC4 expressed in Escherichia coli (BL21) DE3 pLysS cells using BocLys(trifluoroacetyl)-AMC as substrate incubated for 30 mins by fluorescence assay; in short: as §1
[5] = target: Vascular endothelial growth factor receptor 2 (Homo sapiens, UniProt P35968); test: Inhibition of human VEGFR2 in HUVEC cells assessed as reduction in VEGFR2 phosphorylation at 10 uM incubated for 30 mins by anti-phospho VEGF Tyr 1175 antibody based assay relative to control; assay type: cell-based
In short: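 HUVECs were seeded at 4000–5000 per well in DMEM with 10% FCS for 12 h, then held 24 h in serum. Compound (10 µM) was added with serum for 30 min at 37 °C. Cells were fixed in 4% formaldehyde and probed with anti-phospho-VEGFR Tyr1175 (1:1000), then an HRP secondary (1:5000). TMB signal was stopped with 2N H2SO4 and read at 450 nm. Percent inhibition is normalized to control.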

[6] = target: T3, Histone deacetylase 8 (Homo sapiens, UniProt Q9BY41); test: Inhibition of recombinant human N-terminal His6-SUMO-tagged C-terminal SII-tagged HDAC8 expressed in Escherichia coli (BL21) DE3 pLysS cells using BocLys(trifluoroacetyl)-AMC as substrate incubated for 30 mins by fluorescence assay; in short: as §1
T3 sequence (Q9BY41 whole entry): T1 sequence (whole entry)

[7] = test system: K562; test: Antiproliferative activity against human K562 cells assessed as reduction in cell viability after 48 hrs by MTT assay; assay type: functional, cell-based; details: K562, 48 h
In short: (§2)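 MCF-7, K562, A549 and HT-29 lines were seeded in 96-well plates and kept overnight at 37 °C, 5% CO2, 95% humidity. They were then exposed to six concentrations (100 to 2.5) for 48 h. After PBS washes, MTT was added for 4 h at 37 °C and formazan was dissolved in DMSO. Absorbance was read at 570 nm. Survival is mean OD of treated wells over the negative control, and IC50 was derived from that.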

[8] = test system: HT-29; test: Antiproliferative activity against human HT-29 cells assessed as reduction in cell viability after 48 hrs by MTT assay; assay type: functional, cell-based; details: HT-29, 48 h; in short: as §2

T2 sequence (P56524 whole entry): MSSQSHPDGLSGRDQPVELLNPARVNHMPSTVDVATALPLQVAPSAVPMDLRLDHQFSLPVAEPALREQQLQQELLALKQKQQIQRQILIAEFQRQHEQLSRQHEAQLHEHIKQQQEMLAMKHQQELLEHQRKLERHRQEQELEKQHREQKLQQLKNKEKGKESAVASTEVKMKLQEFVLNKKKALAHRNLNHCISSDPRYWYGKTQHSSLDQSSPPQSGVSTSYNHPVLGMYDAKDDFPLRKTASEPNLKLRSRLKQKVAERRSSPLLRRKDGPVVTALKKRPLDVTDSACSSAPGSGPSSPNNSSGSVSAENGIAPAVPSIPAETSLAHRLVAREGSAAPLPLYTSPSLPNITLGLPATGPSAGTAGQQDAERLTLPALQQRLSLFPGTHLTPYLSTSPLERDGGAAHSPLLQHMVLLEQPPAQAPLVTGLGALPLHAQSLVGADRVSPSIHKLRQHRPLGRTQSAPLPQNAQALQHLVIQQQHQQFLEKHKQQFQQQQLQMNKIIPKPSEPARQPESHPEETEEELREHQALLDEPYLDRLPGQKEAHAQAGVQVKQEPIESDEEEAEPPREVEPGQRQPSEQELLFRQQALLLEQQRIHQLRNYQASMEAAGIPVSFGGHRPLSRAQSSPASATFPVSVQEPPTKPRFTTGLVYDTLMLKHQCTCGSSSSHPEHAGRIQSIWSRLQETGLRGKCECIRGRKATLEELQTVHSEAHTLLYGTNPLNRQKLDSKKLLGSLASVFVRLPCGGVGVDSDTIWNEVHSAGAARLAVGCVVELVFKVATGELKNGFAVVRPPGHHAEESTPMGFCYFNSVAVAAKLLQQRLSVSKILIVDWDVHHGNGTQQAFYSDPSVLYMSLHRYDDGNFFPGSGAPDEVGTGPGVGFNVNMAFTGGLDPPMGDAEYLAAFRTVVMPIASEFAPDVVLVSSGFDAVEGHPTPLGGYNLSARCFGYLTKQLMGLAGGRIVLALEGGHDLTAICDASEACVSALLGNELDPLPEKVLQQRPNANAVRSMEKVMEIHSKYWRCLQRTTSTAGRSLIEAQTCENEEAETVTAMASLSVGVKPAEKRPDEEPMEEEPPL
Vascular endothelial growth factor receptor 2, sequence (P35968 whole entry): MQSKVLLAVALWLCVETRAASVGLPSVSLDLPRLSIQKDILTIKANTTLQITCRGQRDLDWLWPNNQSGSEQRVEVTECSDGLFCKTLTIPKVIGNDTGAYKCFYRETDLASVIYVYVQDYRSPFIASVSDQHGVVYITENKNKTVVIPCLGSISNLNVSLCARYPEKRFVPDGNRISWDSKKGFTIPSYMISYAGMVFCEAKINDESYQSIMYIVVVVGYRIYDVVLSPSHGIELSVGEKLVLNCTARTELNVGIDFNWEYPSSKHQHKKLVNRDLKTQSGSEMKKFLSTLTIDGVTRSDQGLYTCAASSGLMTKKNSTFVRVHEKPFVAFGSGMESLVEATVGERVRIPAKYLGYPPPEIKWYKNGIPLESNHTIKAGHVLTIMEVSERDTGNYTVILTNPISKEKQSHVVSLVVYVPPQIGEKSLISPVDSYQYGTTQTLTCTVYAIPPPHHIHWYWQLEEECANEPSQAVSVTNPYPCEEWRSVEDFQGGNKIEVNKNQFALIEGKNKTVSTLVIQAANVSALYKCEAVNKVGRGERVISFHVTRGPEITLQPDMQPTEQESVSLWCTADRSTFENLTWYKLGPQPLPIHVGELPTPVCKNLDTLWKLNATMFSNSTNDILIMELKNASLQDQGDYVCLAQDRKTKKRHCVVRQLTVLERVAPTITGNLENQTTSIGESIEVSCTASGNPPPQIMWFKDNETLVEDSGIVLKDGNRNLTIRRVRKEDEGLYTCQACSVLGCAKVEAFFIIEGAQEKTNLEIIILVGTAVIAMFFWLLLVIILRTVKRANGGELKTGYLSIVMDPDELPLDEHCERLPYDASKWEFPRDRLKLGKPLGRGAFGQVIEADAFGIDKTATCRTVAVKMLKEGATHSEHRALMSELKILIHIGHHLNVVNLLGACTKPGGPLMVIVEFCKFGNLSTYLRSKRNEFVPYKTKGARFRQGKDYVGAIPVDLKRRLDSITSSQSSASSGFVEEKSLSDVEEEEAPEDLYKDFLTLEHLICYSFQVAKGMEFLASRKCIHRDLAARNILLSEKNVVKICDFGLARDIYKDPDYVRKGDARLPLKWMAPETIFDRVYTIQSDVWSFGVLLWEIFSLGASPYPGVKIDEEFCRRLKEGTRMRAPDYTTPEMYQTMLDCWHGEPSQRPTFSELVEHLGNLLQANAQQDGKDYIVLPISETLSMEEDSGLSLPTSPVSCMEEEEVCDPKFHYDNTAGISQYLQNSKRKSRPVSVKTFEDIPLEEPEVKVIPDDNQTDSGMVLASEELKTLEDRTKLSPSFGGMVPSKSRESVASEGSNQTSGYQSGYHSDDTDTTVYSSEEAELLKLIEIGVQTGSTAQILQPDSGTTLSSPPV

SMILES	Activity [1] [%]	Activity [3] [%]	IC50 [4] [µM]	inhibition [5] [%]	IC50 [6] [µM]	IC50 [7] [µM]	IC50 [8] [µM]	IC50 at 96 h [2] [µM]
O=C1NC(=O)/C(=C\c2ccc(OCC(=O)N3N=C(c4ccc(F)cc4)CC3c3ccc(C(F)(F)F)cc3)cc2)S1 (centres undefined)	81	9.2	1.3	48.7	> 50	–	–	6
O=C1NC(=O)/C(=C\c2ccc(OCC(=O)N3N=C(c4ccc(F)cc4)CC3c3ccccc3)cc2)S1 (centres undefined)	58	10	4.2	–	> 50	–	–	> 10
O=C1NC(=O)/C(=C\c2ccc(OCC(=O)N3N=C(c4ccccc4)CC3c3ccc(F)cc3F)cc2)S1 (centres undefined)	33	17	2.2	–	34	–	–	–
O=C1NC(=O)/C(=C\c2ccc(OCC(=O)N3N=C(c4ccc(F)cc4)CC3c3ccccc3Cl)cc2)S1 (centres undefined)	28	3.3	1.1	–	> 50	–	–	–
CC(=O)O[C@H]1C(=O)[C@@]2(C)[C@H]([C@H](OC(=O)c3ccccc3)[C@]3(O)C[C@H](OC(=O)[C@H](O)[C@@H](NC(=O)c4ccccc4)c4ccccc4)C(C)=C1C3(C)C)[C@]1(OC(C)=O)CO[C@@H]1C[C@@H]2O [PACLITAXEL]	–	–	–	–	–	0.29	0.28	–
O=C1NC(=O)/C(=C\c2ccc(OCC(=O)N3N=C(c4ccccc4)CC3c3ccccc3Cl)cc2)S1 (centres undefined)	27	14	1.2	49	29	–	–	2
O=C1NC(=O)/C(=C\c2ccc(OCC(=O)N3N=C(c4ccccc4)CC3c3ccc(C(F)(F)F)cc3)cc2)S1 (centres undefined)	8.2	12	1	–	16	–	–	> 10
O=C1NC(=O)/C(=C\c2ccc(OCC(=O)N3N=C(c4ccccc4)CC3c3ccc(Br)cc3)cc2)S1 (centres undefined)	21	7	1.2	–	35	–	–	–
O=C1NC(=O)/C(=C\c2ccc(OCC(=O)N3N=C(c4ccccc4)CC3c3ccccc3)cc2)S1 (centres undefined)	39	11	1.6	–	20	–	–	–

More lines, main results first:

Activity [1] [%]	Activity [3] [%]	IC50 [4] [µM]	inhibition [5] [%]	IC50 [6] [µM]	IC50 [7] [µM]	IC50 [8] [µM]	SMILES	IC50 at 96 h [2] [µM]
81	10	1.8	–	> 50	–	–	Cc1ccc(C2CC(c3ccc(F)cc3)=NN2C(=O)COc2ccc(/C=C3/SC(=O)NC3=O)cc2)cc1 (centres undefined)	–
61	3.3	1.4	–	> 50	–	–	O=C1NC(=O)/C(=C\c2ccc(OCC(=O)N3N=C(c4ccc(F)cc4)CC3c3ccc(F)cc3)cc2)S1 (centres undefined)	> 10
69	9.4	1.5	–	> 50	–	–	Cc1ccc(C2CC(c3ccc(F)cc3F)=NN2C(=O)COc2ccc(/C=C3/SC(=O)NC3=O)cc2)cc1 (centres undefined)	> 10
69	10	1.5	–	> 50	–	–	O=C1NC(=O)/C(=C\c2ccc(OCC(=O)N3N=C(c4ccc(F)cc4F)CC3c3ccc(F)cc3)cc2)S1 (centres undefined)	–
63	10	1.6	–	> 50	–	–	O=C1NC(=O)/C(=C\c2ccc(OCC(=O)N3N=C(c4ccc(F)cc4)CC3c3ccc(F)cc3F)cc2)S1 (centres undefined)	–
100	22	15	–	> 50	–	–	O=C1NC(=O)/C(=C\c2ccc(OCC(=O)N3N=C(c4ccc(F)cc4F)CC3c3ccco3)cc2)S1 (centres undefined)	–
36	4.6	1.2	–	31	–	–	Cc1ccc(C2CC(c3ccccc3)=NN2C(=O)COc2ccc(/C=C3/SC(=O)NC3=O)cc2)cc1 (centres undefined)	–
26	2.5	1.7	–	26	–	–	O=C1NC(=O)/C(=C\c2ccc(OCC(=O)N3N=C(c4ccccc4)CC3c3ccc(F)cc3)cc2)S1 (centres undefined)	–
